Screening results as filed in PubChem.
An excerpt weighted towards active compounds, which were near 2.5% of everything screened.
TRPC6 inh: mouse TRPC6 channel inhibitors, primary screen, cell-based, HEK293, membrane potential dye | B-score at 10 µM | AID 2553, 2010 | 310,000 tested, 1.1% active | ACh-evoked depolarization; hits give low values;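 active means B-score under library mean minus 3 SD, initial fluorescence not abnormally high, positive integrated signal ratio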;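 further: B-score derived from integrated fluorescence ratio over the kinetic read; more negative B-score means stronger inhibition of depolarization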
TRPC6 activator: mouse TRPC6 channel activators, primary screen, cell-based, HEK293, membrane potential dye; Short transient receptor potential channel 6 (Mus musculus), Q61143; HEK293-TRPC6 membrane potential dye fluorescence; hits give high values; B-score at 10 µM; 310,000 tested, 0.13% active;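 active means B-score of the integrated fluorescence ratio above library mean plus 3 SD, and starting fluorescence ratio within library mean plus 5 SD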;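 further: higher score means more depolarization so channel activation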
TRPC4 act: activators of mouse TRPC4 channel, primary screen, Fluo4 calcium, HEK293 TRPC4beta/mu-opioid cells. 310,000 tested, 0.49% active. Fluo4 calcium fluorescence; hits give high values. B-score at 10 µM. AID 2237, 2010;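 active means B-score above 5 SD of library B-scores, and initial fluorescence ratio not above library mean plus 5 SD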;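 further: positive B-score marks a calcium rise read as TRPC4 activation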
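Assay system – TRPC4beta and mu-opioid receptor HEK293 stable cells · Measured by – Fluo4 fluorescence, kinetic · Schedule – dye loading 45 min room temperature, 110 s kinetic read · Read-out – B-scored integrated calcium fluorescence ratio · Controls – buffer and maximal DAMGO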
TRPC4 potent: positive allosteric modulators of TRPC4, primary screen, cell-based, mouse TRPC4beta, HEK293 mu-opioid, Fluo-4 calcium; DAMGO EC20, Fluo-4 Ca2+ flux; hits give high values; B-score at 10 µM; 310,000 tested, 0.42% active; AID 2227, 2009;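 active means B-score of calcium response area above 5 SD of library B-scores, with initial fluorescence ratio within 5 SD of library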;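 further: B-score of integrated fluorescence ratio over time as area under calcium response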
TRPC4 block: inhibitors of mouse TRPC4 channel, primary screen, Fluo4 calcium, HEK293 TRPC4beta/mu-opioid cells; Short transient receptor potential channel 4 (Mus musculus), Q9QUQ5; DAMGO-evoked Fluo4 calcium flux; hits give low values; B-score at 10 µM; 300,000 tested, 0.39% active;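 active means B-score over 3 SD under the library average, no early fluorescence shift, positive overall ratio signal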
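material = TRPC4beta/mu-opioid receptor HEK293 cell line | probe or stimulus = sequential submaximal and maximal DAMGO stimulation | compound dosing = one concentration per compound | measured by = Fluo4 Ca2+ flux fluorescence | evaluation = integrated fluorescence ratio relative to baseline, converted to per-well B score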
Platelet DG rel: inhibitors of platelet dense granule secretion, primary screen, cell-based, MLPCN, human platelets. human platelet-rich plasma, SFLLRN dense granule ATP release, luminescence. inhibition, %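 (compounds screened at 7.5 µM in platelet-rich plasma)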. 300,000 tested, 0.22% active;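 active means mean replicate score, as percent of positive control, at or above 50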
TRPC4 spec 2: second selectivity test of TRPC6 inhibitors: effect on mouse TRPC4; AID 2776; 920 tested, 42% active; shares compounds with TRPC6 inh; HEK293 TRPC4/MOR, membrane potential dye fluorescence; channel activated by saturating DAMGO dose; inhibition, % at 10 µM;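 active means compounds whose fluorescence signal differed from control wells by over 3 SD, either direction, in both duplicate plates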
TRPC4 spec: mouse TRPC4 modulation by TRPC6 hits, confirmation, selectivity assay for TRPC6 inhibitor project, cell-based, HEK293 TRPC4/mu-opioid, membrane potential dye; shares compounds with TRPC6 inh; membrane potential fluorescence; activity change, negative = inhibition, % at 10 µM; 920 tested, 61% active;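 active means rise or fall in signal beyond 3 SD of buffer-only wells in both replicate plates, either sign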;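 further: integrated kinetic ratio of fluorescence range over baseline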
HEK293 MPD ctr 2-1: nonspecific membrane potential effects, parental HEK293, confirmation, counter-screen for TRPC6 inhibitor project, cell-based, second counter screen; 920 tested, 31% active; signal change vs control, % at 10 µM; shares compounds with TRPC6 inh; AID 2779, 2010; parental HEK293 membrane potential dye fluorescence; maximal acetylcholine challenge after compound addition;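 active means membrane potential signal moving either way by over 3 SD of the maximum-effect control, in both duplicate plates, meaning non-specific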
HEK293 MPD ctr-1: membrane potential modulation in parental HEK293, confirmation, counter-screen for TRPC6 inhibitor project, cell-based; shares compounds with TRPC6 inh; 920 tested, 60% active; membrane potential signal change, % at 10 µM; parental HEK293 membrane potential dye fluorescence; AID 2780, 2010;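 active means membrane potential signal shifting up or down by more than 3 SD of buffer-only wells, on both duplicate plates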
HEK293 MPD ctr-2: parental HEK293 membrane potential modulation, confirmation, counter-screen for TRPC6 modulator project, cell-based; shares compounds with TRPC6 inh; membrane potential dye fluorescence; membrane potential signal change, % at 10 µM; 2,400 tested, 51% active;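 active means membrane potential signal moves up or down beyond 5 SD from buffer-only wells, on both duplicate plates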
HEK293 MPD ctr 2-2: second counter-screen for TRPC6 modulators: effect in parental HEK293 cells; shares compounds with TRPC6 inh; membrane potential dye fluorescence; after compound, maximal acetylcholine stimulation; inhibition, % at 10 µM; 2,400 tested, 14% active;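 active means membrane potential signal drops by more than 5 SD from the mean control signal, in both duplicate plates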;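 further: plate controls were acetylcholine ECmax control wells for no effect and buffer only wells for full effect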
TRPC4 ctr mod: TRPC4 modulation by TRPC6 hit compounds, confirmation, selectivity assay for TRPC6 modulator project, cell-based, HEK293 TRPC4/mu-opioid, membrane potential dye, mouse; shares compounds with TRPC6 inh; membrane potential fluorescence; percent change from control (negative = decrease, positive = increase), % at 10 µM; 2,400 tested, 69% active; AID 488927, 2010;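 active means membrane potential signal moved up or down beyond 5 SD of buffer control wells, in both duplicate plates, actives on both sides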;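 further: plate controls were assay buffer wells for no effect and DAMGO maximal-effect wells for full effect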
TRPC4 ctr inh 2: second check of whether TRPC6 modulators also affect mouse TRPC4. shares compounds with TRPC6 inh. HEK293 TRPC4/mu-opioid, membrane potential dye fluorescence; stimulated with maximal-effect DAMGO. inhibition, % at 10 µM. 2,400 tested, 55% active. AID 488928;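 active means drop in membrane potential signal beyond 5 SD of the control wells in both duplicate plates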;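 further: TRPC4 counter screen for TRPC6 hits run under conditions tuned for TRPC6 not TRPC4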
TRPC6 inh conf: mouse TRPC6 channel inhibitors, confirmation, HEK293 cells, membrane potential dye, duplicate | inhibition, % at 10 µM | 3,300 tested, 43% active | shares compounds with TRPC6 inh | ACh-evoked depolarization | AID 488960, 2010;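 active means fluorescence ratio falls more than 5 SD below the full-stimulation control mean, in both duplicate runs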;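 further: integrated fluorescence ratio of peak minus minimum over baseline after agonist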
TRPC6 act confirm: mouse TRPC6 channel activators, confirmation, HEK293 cells, membrane potential dye, duplicate; 2,800 tested, 11% active; shares compounds with TRPC6 inh; activation, % at 10 µM; AID 488961, 2010; HEK293-TRPC6 membrane potential dye fluorescence, FDSS;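 active means ratio signal rise beyond 5 SD above unstimulated control wells' mean, seen in both duplicate runs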;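 further: plate controls were buffer EC0 wells for no effect and acetylcholine ECmax response for full effect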
* = called active by the depositor; i = inactive; . = no result shown.

SMILES	TRPC6 inh	TRPC6 activator	TRPC4 act	TRPC4 potent	TRPC4 block	Platelet DG rel	HEK293 MPD ctr-2	HEK293 MPD ctr 2-2	TRPC4 ctr mod	TRPC4 ctr inh 2	TRPC6 inh conf	TRPC6 act confirm	others
Cc1ccc(C)c(OCC(=O)Nc2ccccc2C(=O)NC2CC2)c1	i	i	i	i	i	0	.	.	.	.	.	.
Fc1ccc([C@@H]2CCNC[C@H]2COc2ccc3c(c2)OCO3)cc1	-5.3*	i	142*	i	i	3	i	64%*	39%*	95%*	72%*	i	TRPC4 spec 2=14%*;TRPC4 spec=47%*;HEK293 MPD ctr 2-1=i;HEK293 MPD ctr-1=0.5%*
CC(=O)Nc1cccc(C(=O)OC(C)C(=O)NC(=O)NC2CCCCC2)c1 (stereo unspecified)	i	i	i	i	i	-9	.	.	.	.	.	.
COCCNC(=S)Nc1ccc2nc(N3CCCC3)cc(C)c2c1	-6.2*	i	i	i	i	-4	-135%*	82%*	-26%*	40%*	71%*	i
CN1CCN(c2ccccc2NC(=O)c2ccc(N3CCCCC3)c([N+](=O)[O-])c2)CC1	-6.2*	i	i	i	i	6	-121%*	i	-31%*	76%*	44%*	i
COc1ccc(S(=O)(=O)N2CCN(C(=O)c3cccc(Cl)c3)CC2)cc1	-5.6*	i	i	i	i	1	i	i	12%*	i	56%*	.
